The values that follow come from ChEMBL document CHEMBL3351269, “Phenylimidazoles as potent and selective inhibitors of coagulation factor XIa with in vivo antithrombotic activity” (J Med Chem, 2014).

A short description of assay [1]: Inhibition of rabbit coagulation factor 11a using p-nitroaniline as substrate assessed as substrate hydrolysis at 37 degC by spectrophotometrically. Further details: species or system Oryctolagus cuniculus. The method in brief: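 Rabbit FXIa, chromogenic pNA-release read at 405 nm, run at 37 °C. IC50 from duplicate determinations over 8–11 concentrations, converted to Ki by Ki = IC50/(1+[S]/Km), assuming competitive inhibition.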

Assay [2] has as its target T1, Coagulation factor VII (Oryctolagus cuniculus, UniProt P98139).
T1 sequence (P98139 whole entry): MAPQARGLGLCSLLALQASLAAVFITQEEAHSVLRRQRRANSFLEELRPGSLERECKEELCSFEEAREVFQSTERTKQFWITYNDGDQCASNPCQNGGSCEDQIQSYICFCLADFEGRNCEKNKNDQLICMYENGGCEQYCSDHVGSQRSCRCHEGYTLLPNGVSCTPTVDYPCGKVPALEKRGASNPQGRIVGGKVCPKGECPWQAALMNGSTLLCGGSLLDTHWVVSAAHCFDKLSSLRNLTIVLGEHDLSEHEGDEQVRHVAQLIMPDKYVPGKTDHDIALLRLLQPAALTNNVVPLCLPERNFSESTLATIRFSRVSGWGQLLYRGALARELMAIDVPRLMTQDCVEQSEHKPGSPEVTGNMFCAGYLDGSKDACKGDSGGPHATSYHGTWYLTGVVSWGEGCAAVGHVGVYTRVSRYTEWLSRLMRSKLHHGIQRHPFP
Nature of the assay: Inhibition of rabbit coagulation factor 7a using H-(D)-Ile-Pro-Arg-pNA as substrate by spectrophotometric analysis.

Assay [3] concerns the target T2, Coagulation factor VII (Homo sapiens, UniProt P08709).
T2 sequence (P08709 whole entry): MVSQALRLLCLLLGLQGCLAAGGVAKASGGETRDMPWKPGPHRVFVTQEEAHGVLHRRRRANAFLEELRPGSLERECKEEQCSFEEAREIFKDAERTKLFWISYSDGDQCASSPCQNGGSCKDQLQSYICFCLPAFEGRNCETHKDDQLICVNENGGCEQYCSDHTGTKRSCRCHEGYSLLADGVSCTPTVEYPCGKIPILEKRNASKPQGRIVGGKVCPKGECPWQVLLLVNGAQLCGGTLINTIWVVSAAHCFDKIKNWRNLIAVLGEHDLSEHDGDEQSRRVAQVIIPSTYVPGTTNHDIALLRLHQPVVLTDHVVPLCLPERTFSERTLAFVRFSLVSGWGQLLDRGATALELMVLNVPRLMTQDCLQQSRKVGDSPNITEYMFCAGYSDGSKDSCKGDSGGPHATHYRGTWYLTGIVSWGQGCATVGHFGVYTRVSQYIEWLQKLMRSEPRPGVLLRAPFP
The assay can be described thus: Inhibition of human coagulation factor 7a using H-(D)-Ile-Pro-Arg-pNA as substrate by spectrophotometric analysis. Put shortly: (§1)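 Purified human enzymes; reaction started by adding enzyme to substrate with or without inhibitor, excess substrate and inhibitor over enzyme, 1% DMSO, room temperature, 10–120 min. pNA read at 405 nm. FXIa, FXIIa and chymotrypsin in HEPES pH 7.4 with NaCl, KCl and PEG; FXa and kallikrein in phosphate pH 7.5; FVIIa in HEPES with CaCl2. IC50 from duplicates over 8–11 concentrations, converted to Ki assuming competitive inhibition.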

The next assay has as its system Plasma. Nature of the assay: Anticoagulant activity in healthy human plasma assessed as prothrombin time by PT assay. Format: functional. Put shortly:
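Citrated healthy-volunteer plasma spiked with inhibitor (10 mM DMSO stock diluted in plasma, up to seven concentrations). PT with Thromboplastin C-Plus: plasma warmed 3 min at 37 °C before reagent was added. Duplicates, as mean ratio to baseline control. Concentration that doubles clotting time by linear interpolation, as total plasma concentration.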

The nature of assay [4]: Anticoagulant activity in rabbit plasma assessed as concentration required to 2 fold prolong clotting time by aPTT assay. Type of assay: functional, Oryctolagus cuniculus.
Assay [5] in a line: Inhibition of rabbit coagulation thrombin using pyro-Glu-Pro-Argp-NA as substrate by spectrophotometric analysis. Details: species or system Oryctolagus cuniculus.
For the next assay, the target named is Prothrombin (Homo sapiens, UniProt P00734). Nature of the assay: Inhibition of human coagulation thrombin using pyro-Glu-Pro-Argp-NA as substrate by spectrophotometric analysis. Put shortly: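 Purified enzymes (α-thrombin; trypsin) in 100 mM sodium phosphate pH 7.5, 200 mM NaCl, 0.5% PEG 8000, 1% DMSO final, room temperature. Enzyme added last to substrate ± inhibitor, with substrate and inhibitor in excess. pNA release read at 405 nm over 10−120 min. IC50 from duplicate runs over 8−11 concentrations, then converted to Ki assuming competitive inhibition, using Km.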

The nature of assay [6]: Inhibition of human coagulation chymotrypsin using MeO-Suc-Arg-Pro-Tyr-pNA as substrate by spectrophotometric analysis. Put shortly: as §1

Take `NC[C@H]1CC[C@H](C(=O)N[C@@H](Cc2ccccc2)c2nc(-c3ccc4c(N)n[nH]c4c3)c(Cl)[nH]2)CC1.O=C(O)C(F)(F)F`: the Ki (commonly a dissociation constant, usually derived from enzyme kinetics or from competition with a known ligand) in assay [1] was 0.0012 µM; on Coagulation factor VII [2], 10 µM; on Coagulation factor VII [3], 4.22 µM; in assay [5], above 20 µM; at Prothrombin, above 12.6 µM; in assay [6], above 20.8 µM. In addition, in the assay on Plasma, the 2PT was above 40 µM. Besides, in assay [4], the 2aPTT came to 2 µM.
